Results of several laboratories.
Lines come from different studies, so protocols differ.
TDP1: Tyrosyl-DNA phosphodiesterase 1 (TDP1, Homo sapiens, UniProt Q9NUW8)
MAOA: Amine oxidase [flavin-containing] A (MAOA, Homo sapiens, UniProt P21397)
SLC22A6: Solute carrier family 22 member 6 (SLC22A6, Homo sapiens, UniProt Q4U2R8)
PRMT3: Protein arginine N-methyltransferase 3 (PRMT3, Homo sapiens, UniProt O60678)
PTPN1: Tyrosine-protein phosphatase non-receptor type 1 (PTPN1, Homo sapiens, UniProt P18031)
LDHA: L-lactate dehydrogenase A chain (LDHA, Homo sapiens, UniProt P00338)
RIPK2: Receptor-interacting serine/threonine-protein kinase 2 (RIPK2, Homo sapiens, UniProt O43353)
GSR: Glutathione reductase, mitochondrial (GSR, Homo sapiens, UniProt P00390)
PDE7A: High affinity 3',5'-cyclic-AMP phosphodiesterase 7A (PDE7A, Homo sapiens, UniProt Q13946)

SMILES	target	test	setting	IC50
COc1cc2c(OC)nc3c4cc5c(cc4cc(OCCCN4CCCC4)c3c2cc1OC)OCO5	TDP1	enzyme activity, inhibitor, fluorescence		4.8 µM
O=c1cc(-c2ccc(O)cc2)oc2cc(O)c([C@@H]3O[C@H](CO)[C@@H](O)[C@H](O)[C@H]3O)c(O)c12	MAOA	enzyme activity, inhibitor		25.8 µM
Cc1cccc(Nc2ccccc2C(=O)O)c1C	SLC22A6	transporter uptake, inhibitor		1.08 µM
C[C@@H](N)COc1ccc(-c2cnc3ccc(N[C@H](C)c4cccc(F)c4)nn23)cc1	High affinity nerve growth factor receptor (NTRK1, Homo sapiens, UniProt P04629)	enzyme activity, inhibitor		0.0044 µM
Nc1ncnc2c1ncn2[C@@H]1O[C@H](CSCCNC(=O)Nc2ccc(F)cc2)[C@@H](O)[C@H]1O	PRMT3	enzyme activity, inhibitor, fluorescence		2 µM
CN1CCN(c2ccc(Nc3ncc4cc(C#N)c(=O)n(C5CCCC5)c4n3)cc2)CC1	Serine/threonine-protein kinase MARK2 (MARK2, Homo sapiens, UniProt Q7KZI7)	enzyme activity, inhibitor		0.566 µM
Nc1ncnc2c1ncn2[C@@H]1O[C@H](CSCCNC(=O)NCc2ccccc2)[C@@H](O)[C@H]1O	Protein arginine N-methyltransferase 5 (PRMT5, Homo sapiens, UniProt O14744)	enzyme activity, inhibitor, radiometric		< 2.4 µM
CCOCc1nc(O)c(-c2nnc(Cc3ccc(Cl)cn3)o2)c(O)c1-c1c(OC)cccc1OC	Histamine H2 receptor (HRH2, Homo sapiens, UniProt P25021)	ligand displacement, radioligand		> 30 µM
CCOc1ccc2c(-c3cc(C)nc(Nc4cc(OC)cc(C(F)(F)F)c4)n3)cnn2n1	Homeodomain-interacting protein kinase 4 (HIPK4, Homo sapiens, UniProt Q8NE63)	enzyme activity, inhibitor		> 10 µM
CC1=C[C@@]2(C[C@H](C)[C@H]3CC=C(C)[C@@H](O[C@@H]4O[C@H](CO)[C@@H](O)[C@H](O)[C@H]4O)[C@@H]3O2)OC1=O	PTPN1	enzyme activity, inhibitor		91.3 µM
CC[C@@H](C)[C@@H](NC(=O)[C@@H](CCC(N)=O)NC(=O)[C@H](NC(C)=O)C(C)C)C(=O)N[C@@H](C(=O)N[C@H](Cc1ccc(O)cc1)C(=O)N[C@H](CCCCN)C(N)=O)C(C)C	Insulin (INS, Homo sapiens, UniProt P01308)	enzyme activity, inhibitor	pH 7.4	~75 µM
C[C@@H]1O[C@@H](O[C@@H]2[C@@H](O)[C@H](OCCc3ccc(O)c(O)c3)O[C@H](CO)[C@H]2OC(=O)/C=C/c2ccc(O)c(O)c2)[C@H](O)[C@H](O)[C@H]1O	LDHA	enzyme activity, inhibitor	pH 7.4	> 500 µM
Nc1ncnc2c1ncn2[C@@H]1O[C@H](CSCCCNC(=O)NCc2ccccc2)[C@@H](O)[C@H]1O	PRMT3	enzyme activity, inhibitor, fluorescence		70 µM
COc1cc2c(OC)nc3c4cc5c(cc4cc(OCCCN4CCC(O)CC4)c3c2cc1OC)OCO5	TDP1	enzyme activity, inhibitor		5.5 to 13 µM
COc1cc(-c2cc(=O)c3c(O)c(OC)c(O[C@@H]4O[C@H](CO)[C@@H](O)[C@H](O)[C@H]4O[C@@H]4O[C@H](CO)[C@@H](O)[C@H](O)[C@H]4O)cc3o2)ccc1O	LDHA	enzyme activity, inhibitor	pH 7.4	260 µM
Nc1ncnc2c1ncn2[C@@H]1O[C@H](CSCCNC(=O)NCCc2ccccc2)[C@@H](O)[C@H]1O	PRMT3	enzyme activity, inhibitor, fluorescence		> 100 µM
CC(C)(C)n1nc(-c2cnc3cc(OC4CC4)ccc3c2)c(C(N)=O)c1N	RIPK2	cell-free assay		1.71 µM
CCn1ncc2c1-c1cnc(N)c(c1)O[C@H](C)c1cc(F)ccc1-c1nn(C)nc1C2	Focal adhesion kinase 1 (PTK2, Homo sapiens, UniProt Q05397)	enzyme activity, inhibitor, radiometric		0.011 µM
Cc1c(C)c2c(c(C)c1O)CCC(C)(COc1ccc(CC3SC(=O)NC3=O)cc1)O2 (centres unmarked)	Peroxisome proliferator-activated receptor delta (PPARD, Homo sapiens, UniProt Q03181)	enzyme activity, inhibitor		46 µM

SMILES	target	test	setting	IC50
CC1(C)C(/C=C/C=C2/N(CCCc3ccccc3)c3ccc(Cl)cc3C2(C)C)=[N+](CCCc2ccccc2)c2ccc(Cl)cc21	PRMT3	enzyme activity, inhibitor, radiometric		1.03 µM
COc1cc2c(OC)nc3c4cc5c(cc4cc(OCCCN4CCC(N6CCCCC6)CC4)c3c2cc1OC)OCO5	TDP1	enzyme activity, inhibitor, fluorescence		6.4 µM
N[C@@H](Cc1ccc(C(F)(F)P(=O)(O)O)cc1)C(=O)O	PTPN1	enzyme activity, inhibitor, absorbance		500 µM
C#Cc1ccc(C(=O)C2=C(C)C(=O)c3ccccc3C2=O)cc1	GSR	enzyme activity, inhibitor	pH 6.9	0.6 µM
CSc1ccc(/C=C2/C(C)=C(CC(=O)O)c3cc(F)ccc32)cc1	PDE7A	enzyme activity, inhibitor		> 100 µM
O=C(/C=C/c1ccc(O)cc1)c1ccc(O)cc1O	MAOA	enzyme activity, inhibitor		22.7 µM
CC(C)(C)OC(=O)N1CCN(C(=O)C(=O)CC(=O)c2cccc(N(Cc3ccccc3)Cc3ccccc3)c2)CC1	PTPN1	enzyme activity, inhibitor, absorbance	pH 7	9.2 µM
OC[C@H]1O[C@@H](n2cnc3c(NCCCc4ccccc4)ncnc32)[C@H](O)[C@@H]1O	PRMT3	enzyme activity, inhibitor, fluorescence		> 100 µM
O=C1NC(=O)/C(=C/c2ccc(OCCNc3nc4c(cnn4C4CCCC4)c(=O)[nH]3)c(F)c2)S1	PDE7A	enzyme activity, inhibitor		0.027 µM
CCOC(F)(F)c1nnc2cnc(-c3cnc(OCC(F)(F)F)c(F)c3)cn12	Sodium channel protein type 1 subunit alpha (SCN1A, Homo sapiens, UniProt P35498)	ion current, inhibitor, patch clamp		0.683 µM
C[C@@H]1C[C@@H](O)/C=C/C=C\CC(=O)Cc2c(Cl)c(O)cc(O)c2C(=O)O1	Mitogen-activated protein kinase kinase kinase 7 (MAP3K7, Homo sapiens, UniProt O43318)	enzyme activity, inhibitor, ATP luminescence		> 10 µM
COc1cc(/C=C/C(=O)N2CCC(Cc3ccccc3)CC2)ccc1OCc1ccccc1	MAOA	enzyme activity, inhibitor, fluorescence		80.7 µM
O=c1cc(-c2ccc(O)c(O)c2)oc2cc(O[C@@H]3O[C@H](CO)[C@@H](O)[C@H](O)[C@H]3O)cc(O)c12	LDHA	enzyme activity, inhibitor	pH 7.4	139 µM
CN1CCN(CCCN2c3ccccc3Sc3ccc(Cl)cc32)CC1	GSR	enzyme activity, inhibitor, absorbance		> 100 µM
NC(=O)c1cnc2[nH]ccc2c1N[C@@H]1[C@@H]2CC3C[C@H]1C[C@@](O)(C3)C2	SLC22A6	transporter uptake, inhibitor, radiometric	2 min	> 100 µM
C(/C=C/c1sc2c3ccccc3ccc2[n+]1CCCc1ccccc1)=C1/Sc2c(ccc3ccccc23)N1CCCc1ccccc1	PRMT3	enzyme activity, inhibitor, radiometric		2.1 µM
CNC(=O)c1cc2c(Oc3ccc(NC(=O)C4(C(=O)Nc5ccc(F)cc5)CC4)cc3)ccnc2cc1OC	RIPK2	enzyme activity, inhibitor, radiometric		0.017 µM
O=C(Nc1cccc(NS(=O)(=O)c2ccc3oc4cc([N+](=O)[O-])ccc4c3c2)c1)C1(O)CC1	LDHA	enzyme activity, inhibitor		0.757 µM
COc1oc(=O)c2cc(N)ccc2c1Cl	Rhomboid protease AarA (Providencia stuartii, UniProt P46116)	enzyme activity, inhibitor, fluorescence		71 µM
